Measurements: ChEMBL document CHEMBL1122209, “Synthesis of N-[[(substituted-phenyl)carbonyl]amino]-1,2,3,6-tetrahydropyridines with analgesic and hyperglycemic activity” (J Med Chem, 1982)

How the values were obtained:
Mus musculus [1] = assay: Analgesic activity was measured by phenylquinone writhing test in male Swiss albino mice at a dose of 0.004 mg/Kg, sc; assay type: functional
In short: (§1)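 Groups of five male Swiss albino mice (18-22 g). Test agent was suspended in physiological saline with Tween 80 by ultrasonic mixing and given sc. After 30 min, 0.03% phenyl-p-benzoquinone was given ip at 0.1 mL/10 g body weight. Total writhes were counted and compared with a vehicle-treated control group: % change = 100 − (treated writhes/control writhes × 100).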

Rattus norvegicus [2] = assay: Percentage change in blood glucose concentration in male Wistar rats after 2 hr post treatment at a dose of 100 mg/Kg po.; assay type: functional
In short: (§2)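 Groups of four male Wistar rats (230-260 g), fasted overnight. Test agent was suspended in 1% tragacanth in distilled water and given orally. Tail capillary blood was drawn at 0, 2 and 4 h. Serum glucose was determined spectrophotometrically from enzymatically produced NADH₂ (Barthelma-Czok procedure). Results are the mean of four animals; a positive value means hyperglycemic, a negative value hypoglycemic.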

Rattus norvegicus [3] = assay: Percentage change in blood glucose concentration in male Wistar rats after 4 hr post treatment at a dose of 100 mg/Kg po.; assay type: functional; in short: as §2
Mus musculus [4] = assay: Analgesic activity was measured by phenylquinone writhing test in male Swiss albino mice at a dose of 0.004 mg/Kg, sc.; assay type: functional; in short: as §1
Rattus norvegicus [5] = assay: Percentage change in blood glucose concentration in male Wistar rats after 2 hr post treatment at a dose of 100 mg/Kg po; Hyperglycemic; assay type: functional; in short: as §2
Rattus norvegicus [6] = assay: Percentage change in blood glucose concentration in male Wistar rats after 4 hr post treatment at a dose of 100 mg/Kg po; Hyperglycemic; assay type: functional; in short: as §2
Rattus norvegicus [7] = assay: Percentage change in blood glucose concentration in male Wistar rats after 2 hr post treatment at a dose of 100 mg/Kg po; Hypoglycemic; assay type: functional; in short: as §2
Rattus norvegicus [8] = assay: Percentage change in blood glucose concentration in male Wistar rats after 4 hr post treatment at a dose of 100 mg/Kg po; Hypoglycemic; assay type: functional; in short: as §2
Mus musculus [9] = assay: Analgesic activity was measured by phenylquinone writhing test in male Swiss albino mice at a dose of 50 mg/Kg, sc.; assay type: functional; in short: as §1
Rattus norvegicus [10] = assay: Percentage change in blood glucose concentration in male Wistar rats after 2 hr post treatment at a dose of 30 mg/Kg po; Hyperglycemic; assay type: functional; in short: as §2
Mus musculus [11] = assay: Analgesic activity was measured by phenylquinone writhing test in male Swiss albino mice at a dose of 0.038 mg/Kg, sc.; settings: read-out: Inhibition
Mus musculus [12] = assay: Analgesic activity was measured by phenylquinone writhing test in male Swiss albino mice at a dose of 3.1 mg/Kg, sc.; settings: read-out: Inhibition
Rattus norvegicus [13] = assay: Percentage change in blood glucose concentration in male Wistar rats after 4 hr post treatment at a dose of 30 mg/Kg po; Hyperglycemic; assay type: functional; in short: as §2
Rattus norvegicus [14] = assay: Antiinflammatory activity was measured by carrageenan-induced paw edema test in female Sprague-Dawley rats at dose of 12 mg/Kg sc after 3h
Rattus norvegicus [15] = assay: Antiinflammatory activity was measured by carrageenan-induced paw edema test in female Sprague-Dawley rats at dose of 12 mg/Kg sc after 5 hr

SMILES | inhibition in vivo at 0.004 mg/kg (Mus musculus [1]) | Change (Rattus norvegicus [2]) | Change (Rattus norvegicus [3]) | also measured
O=C(NN1CC=CCC1)c1ccc(Cl)cc1 | 61.6% | 109% | 26% | 
O=C(NN1CC=CCC1)c1ccc([N+](=O)[O-])cc1 |  |  |  | inhibition in vivo at 0.004 mg/kg (Mus musculus [4]): 51%; Change (Rattus norvegicus [5]): 92.6%; Change (Rattus norvegicus [6]): 140.6%
CCCNC(=O)NS(=O)(=O)c1ccc(Cl)cc1 [CHLORPROPAMIDE] |  |  |  | Change (Rattus norvegicus [7]): -42%; Change (Rattus norvegicus [8]): -38%
COc1ccccc1C(=O)NN1CC=CCC1 | 69.6% | 5.8% | 6.3% | 
CCC(=O)O[C@](Cc1ccccc1)(c1ccccc1)[C@H](C)CN(C)C [PROPOXYPHENE] | 50% |  |  | 
CC(=O)Oc1ccccc1C(=O)O [ASPIRIN] |  |  |  | inhibition in vivo at 50 mg/kg (Mus musculus [9]): 50%
COc1cccc(C(=O)NN2CC=CCC2)c1 | 68.8% | 113.3% | 72.8% | 
CC(C)(C)c1ccc(C(=O)NN2CC=CCC2)cc1 | 48.8% | 1.8% | 4.7% | 
Cc1ccccc1C(=O)NN1CC=CCC1 | 72% |  |  | Change (Rattus norvegicus [7]): -2.8%; Change (Rattus norvegicus [8]): -6.3%
O=C(NN1CC=CCC1)c1ccc(F)cc1 | 55.2% | 124% | 154% | 
O=C(NN1CC=CCC1)c1cccc(F)c1 | 65.6% | 167.3% | 137.8% | 
O=C(NN1CC=CCC1)c1ccccc1F | 64.8% | 213% | 127% | Change (Rattus norvegicus [10]): 50%
Cc1ccc(C(=O)NN2CC=CCC2)cc1 | 48% | 73% | 41% | 
O=C(NN1CC=CCC1)c1ccccc1C(F)(F)F | 64% | 1.2% | 19.6% | 
COc1ccc(C(=O)NN2CC=CCC2)cc1 | 57.6% | 69% | 26% | 
CN1CC[C@]23c4c5ccc(O)c4O[C@H]2[C@@H](O)C=C[C@H]3[C@H]1C5 |  |  |  | inhibition in vivo at 0.038 mg/kg (Mus musculus [11]): 50%; inhibition in vivo at 3.1 mg/kg (Mus musculus [12]): 50%
O=C(NN1CC=CCC1)c1ccccc1 | 73.6% | 78% | 50% | 
O=C(NN1CC=CCC1)c1cccc(C(F)(F)F)c1 | 54.4% | 114.8% | 102% | 
Cc1ccc(C(=O)NN2CC=CCC2)cc1C | 60.8% | 92.3% | 62.8% | 
O=C(NN1CC=CCC1)c1ccc(Cl)cc1Cl | 57.2% |  | 1.3% | Change (Rattus norvegicus [7]): -6.5%
Cc1cccc(C(=O)NN2CC=CCC2)c1 | 56% | 117.2% | 108.5% | Change (Rattus norvegicus [10]): 50%; Change (Rattus norvegicus [13]): 50%
O=C(NN1CC=CCC1)c1ccc(Cl)c(Cl)c1 | 48.8% | 50% | 59% | 
COc1ccc2c(c1)c(CC(=O)O)c(C)n2C(=O)c1ccc(Cl)cc1 [INDOMETHACIN] |  |  |  | inhibition in vivo at 12 mg/kg (Rattus norvegicus [14]): 17%; inhibition in vivo at 12 mg/kg (Rattus norvegicus [15]): 83%
O=C(NN1CC=CCC1)c1cc(Cl)cc(Cl)c1 | 69.6% | 3.8% | 18.5% | 
O=C(NN1CC=CCC1)c1ccc(C(F)(F)F)cc1 | 46.4% | 43.3% | 37.3% | 
O=C(NN1CC=CCC1)c1ccccc1Cl | 52% | 16.9% | 21.4% | 
